Measured values gathered from unrelated publications.
Lines come from different studies, so protocols differ.

SMILES	assay	system	setting	endpoint	result
CCCCN(CCCC)CCCOc1ccc2c(=O)c3c([nH]c2c1)CCCC3	metabolic stability	mouse, liver microsomes	1 µM, pH 7.4	microsomal CLint	36.2 µL/min/mg
CC(C)n1ncc2c(C(=O)NCC(C)(C)N(C)C)cc(C3CC3)nc21	metabolic stability	mouse, liver microsomes		scaled CLint	120 mL/min/kg
CNS(=O)(=O)c1ccc(Nc2ncc3cc(Cl)c(=O)n(C4CCCC4)c3n2)c(C)c1		rat, plasma	intravenous, 2 mg/kg	Vd	4 L/kg
O=c1c2ccc(OCc3cccc(C(F)(F)F)c3)cc2[nH]c2ccc(Cl)c(F)c12	metabolic stability	mouse, liver microsomes	1 µM, pH 7.4	microsomal CLint	0.59 µL/min/mg
Cc1cc(S(=O)(=O)NC2CC(N3CCN(CC4CCN(c5ccc6c(c5F)n(C)c(=O)n6C5CCC(=O)NC5=O)CC4)CC3)C2)ccc1Nc1ncc(C(F)(F)F)c(N2CCCC(C)(O)C2)n1 (centres unmarked)		rat, plasma	intravenous, 2 mg/kg	Vd	18 L/kg
O=c1c2ccc(Oc3cccc(OC(F)(F)F)c3)cc2[nH]c2cc(Cl)cc(F)c12	metabolic stability	mouse, liver microsomes	1 µM, pH 7.4	microsomal CLint	24.3 µL/min/mg
CC1(C)NC(=O)N(c2ccc(F)c(S(C)(=O)=O)c2)C1=O	metabolic stability	mouse, liver microsomes		microsomal CLint	< 7 µL/min/mg
CNS(=O)(=O)c1ccc(Nc2ncc(C(F)(F)F)c([C@H]3CC[C@@](C)(O)CC3)n2)c(C)c1		rat, plasma	intravenous, 2 mg/kg	Vd	1 L/kg
CC(C)c1cc(C(=O)NCCN)c2cnn(C(C)C)c2n1	metabolic stability	mouse, liver microsomes		scaled CLint	< 38 mL/min/kg
CCC(F)(F)c1cc(N2C(=O)NC(C)(C)C2=O)ccc1F	metabolic stability	mouse, liver microsomes		microsomal CLint	7 µL/min/mg
O=c1c2c([nH]c3ccc(Oc4ccc(OC(F)(F)F)cc4)cc13)CCCC2	metabolic stability	mouse, liver microsomes	1 µM, pH 7.4	microsomal CLint	39 µL/min/mg
C[C@H]1Oc2cc(cnc2N)-c2c(nn(C)c2C#N)CN(C)C(=O)c2ccc(F)cc21		male Sprague-Dawley rat, plasma	oral, 5 mg/kg, single dose	Vd/F	20 L/kg
CNCCNC(=O)c1cc(C(C)C)nc2c1cnn2C(C)C	metabolic stability	mouse, liver microsomes		scaled CLint	694 mL/min/kg
Cc1cc(S(=O)(=O)NC2CC(N3CCN(CC4CCN(c5cccc6c5n(C)c(=O)n6C5CCC(=O)NC5=O)CC4)C4(CC4)C3)C2)ccc1Nc1ncc(C(F)(F)F)c(N2CCC[C@](C)(O)C2)n1 (some centres unmarked)		rat, plasma	intravenous, 2 mg/kg	Vd	82 L/kg
